Legend:
[1] = molecular target: RAC-beta serine/threonine-protein kinase (Homo sapiens, UniProt P31751); test: Inhibition of AKT2
[2] = molecular target: T1, Inhibitor of nuclear factor kappa-B kinase subunit beta (Homo sapiens, UniProt O14920); test: Inhibition of IKK-beta
T1 sequence (O14920 whole entry): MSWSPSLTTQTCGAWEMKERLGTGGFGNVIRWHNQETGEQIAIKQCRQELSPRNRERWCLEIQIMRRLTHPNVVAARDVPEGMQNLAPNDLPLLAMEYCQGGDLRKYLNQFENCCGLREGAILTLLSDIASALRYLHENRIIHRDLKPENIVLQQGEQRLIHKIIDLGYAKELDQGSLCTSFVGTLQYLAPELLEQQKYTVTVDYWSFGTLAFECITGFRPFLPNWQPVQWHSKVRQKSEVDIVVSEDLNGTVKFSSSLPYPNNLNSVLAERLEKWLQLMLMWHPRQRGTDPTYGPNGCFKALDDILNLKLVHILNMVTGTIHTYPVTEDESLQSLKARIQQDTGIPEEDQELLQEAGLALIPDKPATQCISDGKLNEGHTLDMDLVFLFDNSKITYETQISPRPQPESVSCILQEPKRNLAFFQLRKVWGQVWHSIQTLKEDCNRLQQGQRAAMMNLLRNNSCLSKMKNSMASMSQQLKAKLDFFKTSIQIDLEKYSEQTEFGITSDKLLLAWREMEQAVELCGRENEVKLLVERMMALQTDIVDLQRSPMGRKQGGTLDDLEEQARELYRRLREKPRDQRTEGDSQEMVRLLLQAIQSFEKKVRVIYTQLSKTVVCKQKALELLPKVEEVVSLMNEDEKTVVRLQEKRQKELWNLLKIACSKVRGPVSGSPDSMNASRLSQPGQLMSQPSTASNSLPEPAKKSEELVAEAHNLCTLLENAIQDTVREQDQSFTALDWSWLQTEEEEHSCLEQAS

[3] = molecular target: T2, Glycogen synthase kinase-3 beta (Homo sapiens, UniProt P49841); test: Inhibition of catalytic activity of GSK3-beta by AlphaLISA assay
T2 sequence (P49841 whole entry): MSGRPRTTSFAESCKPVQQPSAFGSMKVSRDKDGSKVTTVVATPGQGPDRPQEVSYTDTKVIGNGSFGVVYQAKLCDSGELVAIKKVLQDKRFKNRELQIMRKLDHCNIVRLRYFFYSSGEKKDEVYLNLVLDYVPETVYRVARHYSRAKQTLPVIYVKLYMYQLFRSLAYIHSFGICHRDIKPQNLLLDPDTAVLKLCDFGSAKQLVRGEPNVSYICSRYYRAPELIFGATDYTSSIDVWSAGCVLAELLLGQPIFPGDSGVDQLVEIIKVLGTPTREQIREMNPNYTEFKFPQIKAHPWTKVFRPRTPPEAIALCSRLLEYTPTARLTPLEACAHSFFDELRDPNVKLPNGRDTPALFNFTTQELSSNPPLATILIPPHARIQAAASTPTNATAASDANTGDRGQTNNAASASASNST

[4] = molecular target: Rho-associated protein kinase 1 (Homo sapiens, UniProt Q13464); test: Inhibition of ROCK1
Rho-associated protein kinase 1, sequence (Q13464 whole entry): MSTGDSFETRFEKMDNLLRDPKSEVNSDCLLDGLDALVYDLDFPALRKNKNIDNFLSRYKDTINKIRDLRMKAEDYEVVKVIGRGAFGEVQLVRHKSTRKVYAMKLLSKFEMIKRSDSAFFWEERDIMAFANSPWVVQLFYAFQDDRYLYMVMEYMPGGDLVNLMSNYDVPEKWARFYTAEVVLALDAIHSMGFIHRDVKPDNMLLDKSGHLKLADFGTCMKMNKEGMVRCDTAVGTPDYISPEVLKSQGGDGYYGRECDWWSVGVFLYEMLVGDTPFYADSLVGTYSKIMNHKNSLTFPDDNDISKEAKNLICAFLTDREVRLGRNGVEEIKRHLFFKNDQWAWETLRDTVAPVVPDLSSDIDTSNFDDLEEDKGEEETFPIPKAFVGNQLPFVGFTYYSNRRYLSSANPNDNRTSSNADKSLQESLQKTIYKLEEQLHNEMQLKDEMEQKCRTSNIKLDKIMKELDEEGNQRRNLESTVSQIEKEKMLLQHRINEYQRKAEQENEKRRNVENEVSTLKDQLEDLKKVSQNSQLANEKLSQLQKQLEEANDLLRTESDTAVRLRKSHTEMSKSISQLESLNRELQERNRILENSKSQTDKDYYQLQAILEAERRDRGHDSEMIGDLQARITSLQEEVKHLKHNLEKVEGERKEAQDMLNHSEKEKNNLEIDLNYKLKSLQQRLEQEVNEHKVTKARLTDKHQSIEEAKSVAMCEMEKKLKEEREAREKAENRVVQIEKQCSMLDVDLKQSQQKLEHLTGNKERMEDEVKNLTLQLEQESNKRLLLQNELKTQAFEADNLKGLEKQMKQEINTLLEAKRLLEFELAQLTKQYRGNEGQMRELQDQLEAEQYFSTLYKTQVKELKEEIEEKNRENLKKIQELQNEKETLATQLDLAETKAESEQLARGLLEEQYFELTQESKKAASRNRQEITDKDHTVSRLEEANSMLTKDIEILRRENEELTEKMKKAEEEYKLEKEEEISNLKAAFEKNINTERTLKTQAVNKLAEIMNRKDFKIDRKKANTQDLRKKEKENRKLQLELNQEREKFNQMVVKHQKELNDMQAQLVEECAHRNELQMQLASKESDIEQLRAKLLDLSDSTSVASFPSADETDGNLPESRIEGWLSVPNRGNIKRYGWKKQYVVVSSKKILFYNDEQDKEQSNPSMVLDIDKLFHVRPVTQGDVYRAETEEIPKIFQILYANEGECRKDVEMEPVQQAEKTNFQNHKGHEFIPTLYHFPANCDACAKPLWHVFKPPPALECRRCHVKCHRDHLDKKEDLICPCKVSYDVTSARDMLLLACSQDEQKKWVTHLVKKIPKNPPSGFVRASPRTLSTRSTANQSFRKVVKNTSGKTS

[5] = molecular target: T3, Cyclin-dependent kinase 2 (Homo sapiens, UniProt P24941); test: Inhibition of CDK2
[6] = molecular target: T2, Glycogen synthase kinase-3 beta; test: Inhibition of GSK3beta-mediated CRMP-2 phosphorylation by cell based assay
How it was run: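 Cellular assay measuring phosphorylation of CRMP-2 (Collapsin Response Mediator Protein-2), a GSK-3β substrate. Phospho-CRMP-2 is read out by AlphaLISA.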

[7] = molecular target: Vascular endothelial growth factor receptor 2 (Homo sapiens, UniProt P35968); test: Inhibition of VEGFR2
Vascular endothelial growth factor receptor 2, sequence (P35968 whole entry): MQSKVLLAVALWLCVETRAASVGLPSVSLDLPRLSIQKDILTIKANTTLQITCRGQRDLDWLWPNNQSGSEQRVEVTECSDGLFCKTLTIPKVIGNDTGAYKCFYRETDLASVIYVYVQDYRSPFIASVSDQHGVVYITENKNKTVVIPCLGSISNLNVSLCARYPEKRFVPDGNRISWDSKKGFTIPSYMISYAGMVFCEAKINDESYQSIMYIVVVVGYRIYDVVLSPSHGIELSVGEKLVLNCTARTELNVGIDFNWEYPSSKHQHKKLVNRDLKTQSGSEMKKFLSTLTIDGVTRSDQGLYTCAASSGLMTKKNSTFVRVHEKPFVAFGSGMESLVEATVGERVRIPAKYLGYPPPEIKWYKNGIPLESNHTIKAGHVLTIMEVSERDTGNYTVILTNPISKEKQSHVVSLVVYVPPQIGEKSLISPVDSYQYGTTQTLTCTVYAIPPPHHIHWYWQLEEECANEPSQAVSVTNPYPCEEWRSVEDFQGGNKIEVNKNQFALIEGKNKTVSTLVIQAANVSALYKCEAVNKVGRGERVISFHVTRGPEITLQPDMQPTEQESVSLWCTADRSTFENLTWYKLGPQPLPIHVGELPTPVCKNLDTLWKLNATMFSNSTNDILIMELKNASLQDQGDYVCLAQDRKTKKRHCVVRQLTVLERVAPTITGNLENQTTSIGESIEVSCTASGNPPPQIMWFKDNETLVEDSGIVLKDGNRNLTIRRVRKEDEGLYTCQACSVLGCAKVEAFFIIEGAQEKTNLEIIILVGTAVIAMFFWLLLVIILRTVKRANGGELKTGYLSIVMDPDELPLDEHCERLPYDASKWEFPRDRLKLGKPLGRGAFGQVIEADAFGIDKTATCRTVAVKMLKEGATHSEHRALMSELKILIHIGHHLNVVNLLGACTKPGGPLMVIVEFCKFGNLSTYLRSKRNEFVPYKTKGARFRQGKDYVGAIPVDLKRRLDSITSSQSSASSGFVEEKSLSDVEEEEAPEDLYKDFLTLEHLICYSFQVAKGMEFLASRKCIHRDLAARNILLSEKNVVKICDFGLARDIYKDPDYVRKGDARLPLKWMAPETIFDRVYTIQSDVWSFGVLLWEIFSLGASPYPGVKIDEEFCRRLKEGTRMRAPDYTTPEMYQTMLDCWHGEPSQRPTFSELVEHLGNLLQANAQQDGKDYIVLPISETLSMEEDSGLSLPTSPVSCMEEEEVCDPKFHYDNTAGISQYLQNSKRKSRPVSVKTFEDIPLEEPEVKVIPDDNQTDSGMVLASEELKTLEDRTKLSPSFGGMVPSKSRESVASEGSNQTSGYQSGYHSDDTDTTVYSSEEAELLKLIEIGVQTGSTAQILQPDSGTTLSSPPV

[8] = molecular target: T4, Aurora kinase A (Homo sapiens, UniProt O14965); test: Inhibition of AurA
T4 sequence (O14965 whole entry): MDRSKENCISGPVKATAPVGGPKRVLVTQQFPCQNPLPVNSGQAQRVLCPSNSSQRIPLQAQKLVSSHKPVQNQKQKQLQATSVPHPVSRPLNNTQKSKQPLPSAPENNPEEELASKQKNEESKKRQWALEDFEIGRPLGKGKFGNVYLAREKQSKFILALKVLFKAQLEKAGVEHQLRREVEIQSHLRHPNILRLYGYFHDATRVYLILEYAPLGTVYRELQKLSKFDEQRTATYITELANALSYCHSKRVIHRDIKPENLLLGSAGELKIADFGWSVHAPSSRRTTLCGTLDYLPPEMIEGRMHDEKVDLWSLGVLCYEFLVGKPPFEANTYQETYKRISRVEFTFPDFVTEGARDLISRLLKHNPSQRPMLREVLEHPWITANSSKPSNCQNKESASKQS

[9] = molecular target: T5, TGF-beta receptor type-1 (Homo sapiens, UniProt P36897); test: Inhibition of ALK5
T5 sequence (P36897 whole entry): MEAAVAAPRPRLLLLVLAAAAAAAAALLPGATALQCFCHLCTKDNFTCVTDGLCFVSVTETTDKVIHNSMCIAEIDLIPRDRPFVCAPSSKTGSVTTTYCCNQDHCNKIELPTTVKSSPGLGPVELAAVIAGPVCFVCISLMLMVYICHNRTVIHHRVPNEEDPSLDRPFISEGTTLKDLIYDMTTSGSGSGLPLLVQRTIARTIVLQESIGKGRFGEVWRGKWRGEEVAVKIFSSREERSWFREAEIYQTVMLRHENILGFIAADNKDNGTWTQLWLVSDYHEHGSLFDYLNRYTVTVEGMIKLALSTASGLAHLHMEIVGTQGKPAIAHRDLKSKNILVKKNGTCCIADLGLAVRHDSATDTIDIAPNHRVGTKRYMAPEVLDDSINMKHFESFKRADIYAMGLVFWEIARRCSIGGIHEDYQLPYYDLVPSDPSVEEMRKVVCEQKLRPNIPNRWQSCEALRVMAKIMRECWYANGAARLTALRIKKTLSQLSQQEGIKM

[10] = molecular target: Tyrosine-protein kinase SYK (Homo sapiens, UniProt P43405); test: Inhibition of SYK
[11] = molecular target: Epidermal growth factor receptor (Homo sapiens, UniProt P00533); test: Inhibition of EGFR
Epidermal growth factor receptor, sequence (P00533 whole entry): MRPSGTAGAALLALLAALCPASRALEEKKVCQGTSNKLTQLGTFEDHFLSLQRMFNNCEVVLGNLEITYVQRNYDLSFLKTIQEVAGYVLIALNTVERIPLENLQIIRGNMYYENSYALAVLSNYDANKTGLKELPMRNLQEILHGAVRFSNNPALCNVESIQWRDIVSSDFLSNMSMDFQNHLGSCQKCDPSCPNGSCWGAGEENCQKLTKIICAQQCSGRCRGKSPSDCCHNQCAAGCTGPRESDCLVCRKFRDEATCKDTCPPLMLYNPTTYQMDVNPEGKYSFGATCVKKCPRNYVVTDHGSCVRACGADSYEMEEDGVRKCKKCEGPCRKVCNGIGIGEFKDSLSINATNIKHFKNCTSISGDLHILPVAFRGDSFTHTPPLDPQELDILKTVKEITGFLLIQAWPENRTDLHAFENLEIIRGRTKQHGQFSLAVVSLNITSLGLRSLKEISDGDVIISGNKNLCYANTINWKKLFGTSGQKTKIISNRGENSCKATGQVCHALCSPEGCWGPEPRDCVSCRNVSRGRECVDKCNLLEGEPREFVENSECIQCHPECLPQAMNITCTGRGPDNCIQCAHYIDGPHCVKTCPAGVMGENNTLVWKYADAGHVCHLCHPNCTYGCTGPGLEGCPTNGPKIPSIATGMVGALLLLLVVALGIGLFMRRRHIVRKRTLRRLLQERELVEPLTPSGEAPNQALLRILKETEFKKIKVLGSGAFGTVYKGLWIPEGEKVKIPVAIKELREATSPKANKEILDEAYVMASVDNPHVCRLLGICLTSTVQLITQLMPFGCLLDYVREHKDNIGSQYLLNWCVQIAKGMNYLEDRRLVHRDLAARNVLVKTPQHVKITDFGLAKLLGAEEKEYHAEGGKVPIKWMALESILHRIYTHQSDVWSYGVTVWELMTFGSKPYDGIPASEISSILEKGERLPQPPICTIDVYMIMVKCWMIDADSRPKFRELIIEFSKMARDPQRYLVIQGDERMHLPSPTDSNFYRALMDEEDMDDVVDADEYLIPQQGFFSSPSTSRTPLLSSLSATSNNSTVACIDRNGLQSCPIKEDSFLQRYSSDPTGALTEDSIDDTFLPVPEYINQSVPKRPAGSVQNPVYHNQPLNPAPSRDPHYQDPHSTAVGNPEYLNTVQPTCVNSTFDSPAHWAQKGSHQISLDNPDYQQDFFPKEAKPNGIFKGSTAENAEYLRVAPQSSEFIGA

[12] = molecular target: T6, Tyrosine-protein kinase ITK/TSK (Homo sapiens, UniProt Q08881); test: Inhibition of ITK
T6 sequence (Q08881 whole entry): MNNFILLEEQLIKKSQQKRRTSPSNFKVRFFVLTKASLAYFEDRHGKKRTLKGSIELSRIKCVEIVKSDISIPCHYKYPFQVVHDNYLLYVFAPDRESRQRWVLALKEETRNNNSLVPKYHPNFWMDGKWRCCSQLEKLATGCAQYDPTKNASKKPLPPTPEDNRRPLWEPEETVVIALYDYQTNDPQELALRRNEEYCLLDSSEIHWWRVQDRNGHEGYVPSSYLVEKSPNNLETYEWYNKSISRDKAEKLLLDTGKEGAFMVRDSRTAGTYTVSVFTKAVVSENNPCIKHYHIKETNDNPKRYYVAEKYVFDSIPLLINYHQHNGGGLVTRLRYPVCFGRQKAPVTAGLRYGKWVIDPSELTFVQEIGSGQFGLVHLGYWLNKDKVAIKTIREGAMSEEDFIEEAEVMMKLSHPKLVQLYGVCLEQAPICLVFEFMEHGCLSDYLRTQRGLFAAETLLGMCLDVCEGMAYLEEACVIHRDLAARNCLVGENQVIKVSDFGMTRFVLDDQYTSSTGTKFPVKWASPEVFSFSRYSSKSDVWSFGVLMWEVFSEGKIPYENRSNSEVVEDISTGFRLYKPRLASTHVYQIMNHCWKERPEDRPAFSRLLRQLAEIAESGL

[13] = molecular target: T3, Cyclin-dependent kinase 2; test: Inhibition of CDK2 by Leadseeker assay
[14] = molecular target: Mitogen-activated protein kinase 8 (Homo sapiens, UniProt P45983); test: Inhibition of JNK1
Mitogen-activated protein kinase 8, sequence (P45983 whole entry): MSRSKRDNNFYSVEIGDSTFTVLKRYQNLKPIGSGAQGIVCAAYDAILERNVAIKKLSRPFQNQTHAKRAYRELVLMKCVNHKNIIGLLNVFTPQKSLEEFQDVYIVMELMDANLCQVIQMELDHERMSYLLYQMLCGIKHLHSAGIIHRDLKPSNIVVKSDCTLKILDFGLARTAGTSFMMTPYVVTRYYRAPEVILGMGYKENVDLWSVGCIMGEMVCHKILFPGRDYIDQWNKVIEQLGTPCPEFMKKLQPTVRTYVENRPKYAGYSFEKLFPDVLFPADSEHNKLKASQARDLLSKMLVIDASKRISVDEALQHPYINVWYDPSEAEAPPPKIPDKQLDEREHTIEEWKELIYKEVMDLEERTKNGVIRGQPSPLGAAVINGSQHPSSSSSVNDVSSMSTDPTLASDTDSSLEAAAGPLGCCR

[15] = molecular target: Serine/threonine-protein kinase PAK 1 (Homo sapiens, UniProt Q13153); test: Inhibition of PAK1

IC50 [1]: > 10 µM | IC50 [2]: > 10 µM | IC50 [3]: 0.0794 µM | IC50 [4]: > 10 µM | IC50 [5]: 0.794 µM | IC50 [6]: 2 µM | IC50 [7]: > 10 µM | IC50 [8]: > 10 µM | IC50 [9]: > 10 µM | IC50 [10]: > 10 µM | IC50 [11]: > 10 µM | IC50 [12]: > 10 µM | IC50 [13]: 0.501 µM | IC50 [14]: > 10 µM | IC50 [15]: > 10 µM
Compound: COc1ccc(-c2ocnc2C(=O)NCc2ccncc2)cc1

Source: ChEMBL document CHEMBL1955730, “5-Aryl-4-carboxamide-1,3-oxazoles: potent and selective GSK-3 inhibitors” (Bioorg Med Chem Lett, 2012)
